# According to ChEMBL document CHEMBL4680236, “Design, synthesis and structure-activity relationships of novel 15-membered macrolides: Quinolone/quinoline-containing sidechains tethered to the C-6 position of azithromycin acylides” (Eur J Med Chem, 2020):
# What was measured:
# Enterobacter cloacae = experiment: Antibacterial activity against Enterobacter cloacae ATCC 43560 assessed as reduction in microbial growth; format: functional
# Escherichia coli [1] = experiment: Antibacterial activity against NDM-1 producing Escherichia coli […] assessed as reduction in microbial growth; format: functional
# Klebsiella aerogenes = experiment: Antibacterial activity against Enterobacter aerogenes ATCC 13048 assessed as reduction in microbial growth; format: functional
# [2] = system: Staphylococcus epidermidis; experiment: Antibacterial activity against methicillin-susceptible Staphylococcus epidermidis ATCC 12228 assessed as reduction in microbial growth; format: functional
# Klebsiella pneumoniae [3] = experiment: Antibacterial activity against NDM-1 producing Klebsiella pneumoniae ATCC BAA-2146 assessed as reduction in microbial growth; format: functional
# Acinetobacter baumannii = experiment: Antibacterial activity against Acinetobacter baumannii ATCC 19606 assessed as reduction in microbial growth; format: functional; conditions: ATCC 19606 = CIP 70.34 = JCM 6841
# [4] = system: Staphylococcus epidermidis; experiment: Antibacterial activity against methicillin-resistant Staphylococcus epidermidis 16-5 assessed as reduction in microbial growth; format: functional
# Staphylococcus aureus [5] = experiment: Antibacterial activity against methicillin-resisitant Staphylococcus aureus 16-30 assessed as reduction in microbial growth; format: functional
# Enterococcus faecium = experiment: Antibacterial activity against vancomycin-resistant Enterococcus faecium ATCC 700221 assessed as reduction in microbial growth
# Shigella = experiment: Antibacterial activity against Shigella ATCC 12022 assessed as reduction in microbial growth; format: functional
# Enterococcus faecalis = experiment: Antibacterial activity against vancomycin-susceptible Enterococcus faecalis ATCC 29212 assessed as reduction in microbial growth; format: functional
# Staphylococcus aureus [6] = experiment: Antibacterial activity against methicillin-susceptible Staphylococcus aureus ATCC 29213 assessed as reduction in microbial growth; format: functional
# Staphylococcus aureus [7] = experiment: Ratio of MBC to MIC against MLSB/methicillin/ciprofloxacin-resistant Staphylococcus aureus PU32 harboring ermA gene; format: functional
# Staphylococcus aureus [8] = experiment: Bactericidal activity against MLSB/methicillin/ciprofloxacin-resistant Staphylococcus aureus PU32 harboring ermA gene; format: functional
# Method in brief: (§1)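 Bacteria were exposed to 1- to 8-fold their MIC of test sample, then transferred to fresh culture medium without antibacterial compound and incubated for the required time. Colonies were then counted. MBC is the lowest concentration giving a reduction in colony number of >3 Log₁₀.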
# Streptococcus pyogenes [9] = experiment: Antibacterial activity against MLSB-resistant Streptococcus pyogenes 12-206 harboring ermA gene assessed as reduction in microbial growth; format: functional
# Streptococcus pyogenes [10] = experiment: Ratio of MBC to MIC against MLSB-resistant Streptococcus pyogenes 12-206 harboring ermA gene; format: functional
# Haemophilus influenzae [11] = experiment: Bactericidal activity against azithromycin-susceptible Haemophilus influenzae ATCC 49247; format: functional
# Method in brief: (§2)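 Bacteria were exposed to 1- to 8-fold MIC of the sample, then transferred to fresh medium without antibacterial. After further incubation, colonies were counted. MBC was taken as the lowest concentration giving a >3 log10 reduction in colony number.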
# Streptococcus pneumoniae [12] = experiment: Bactericidal activity against MLSB-resistant Streptococcus pneumoniae 07P390 harboring ermB gene assessed as reduction in microbial growth; format: functional; method in brief: as §1
# Staphylococcus aureus [13] = experiment: Antibacterial activity against MLSB/methicillin/ciprofloxacin-resistant Staphylococcus aureus PU32 harboring ermA gene assessed as reduction in microbial growth; format: functional
# Staphylococcus aureus [14] = experiment: Antibacterial activity against MLSB/methicillin-resistant Staphylococcus aureus 15B196 assessed as reduction in microbial growth; format: functional
# Streptococcus pneumoniae [15] = experiment: Antibacterial activity against MLSB-resistant Streptococcus pneumoniae 07P390 harboring ermB gene assessed as reduction in microbial growth; format: functional
# Streptococcus pneumoniae [16] = experiment: Ratio of MBC to MIC against MLSB-resistant Streptococcus pneumoniae 07P390 harboring ermB; format: functional
# Streptococcus pneumoniae [17] = experiment: Antibacterial activity against Erythromycin-susceptible Streptococcus pneumoniae ATCC 49619 assessed as reduction in microbial growth; format: functional
# Streptococcus pyogenes [18] = experiment: Bactericidal activity against MLSB-resistant Streptococcus pyogenes 12-206 harboring ermA gene; format: functional; method in brief: as §1
# Staphylococcus aureus [19] = experiment: Ratio of MBC to MIC against MLSB/methicillin-resistant Staphylococcus aureus 15B196; format: functional
# Staphylococcus aureus [20] = experiment: Bactericidal activity against MLSB/methicillin-resistant Staphylococcus aureus 15B196; format: functional; method in brief: as §1
# Haemophilus influenzae [21] = experiment: Antibacterial activity against azithromycin-susceptible Haemophilus influenzae ATCC 49247 assessed as reduction in microbial growth; format: functional
# Streptococcus pneumoniae [22] = experiment: Bactericidal activity against penicillin-susceptible Streptococcus pneumoniae PU09 harboring mef gene; format: functional; method in brief: as §1
# Streptococcus pneumoniae [23] = experiment: Ratio of MBC to MIC against penicillin-susceptible Streptococcus pneumoniae PU09; format: functional
# Streptococcus pneumoniae [24] = experiment: Ratio of MBC to MIC against Erythromycin-susceptible Streptococcus pneumoniae ATCC 49619; format: functional
# Streptococcus pneumoniae [25] = experiment: Antibacterial activity against penicillin-susceptible Streptococcus pneumoniae PU09 harboring mef gene assessed as reduction in microbial growth; format: functional
# Streptococcus pneumoniae [26] = experiment: Bactericidal activity against Erythromycin-susceptible Streptococcus pneumoniae ATCC 49619; format: functional; method in brief: as §2
# Staphylococcus aureus [27] = experiment: Antibacterial activity against MLSB/methicillin/ciprofloxacin-resistant Staphylococcus aureus PU32 harboring ermA gene assessed as reduction in microbial growth relative to ciprofloxacin; format: functional
# Haemophilus influenzae [28] = experiment: Antibacterial activity against azithromycin-susceptible Haemophilus influenzae ATCC 49247 assessed as reduction in microbial growth relative to ciprofloxacin; format: functional
# Staphylococcus aureus [29] = experiment: Antibacterial activity against MLSB/methicillin-resistant Staphylococcus aureus 15B196 assessed as reduction in microbial growth relative to ciprofloxacin; format: functional
# Klebsiella pneumoniae [30] = experiment: Antibacterial activity against ESBL producing Klebsiella pneumoniae 16-14 assessed as reduction in microbial growth; format: functional
# Pseudomonas aeruginosa = experiment: Antibacterial activity against Pseudomonas aeruginosa ATCC 27853 assessed as reduction in microbial growth; format: functional
# Escherichia coli [31] = experiment: Antibacterial activity against ESBL negative Escherichia coli 16-7 assessed as reduction in microbial growth; format: functional
# Escherichia coli [32] = experiment: Antibacterial activity against ESBL positive Escherichia coli 16-1 assessed as reduction in microbial growth; format: functional
# Haemophilus influenzae [33] = experiment: Ratio of MBC to MIC against azithromycin-susceptible Haemophilus influenzae ATCC 49247; format: functional
Structure (SMILES),MIC (Enterobacter cloacae) [mg/L],MIC (Escherichia coli [1]) [mg/L],MIC (Klebsiella aerogenes) [mg/L],MIC [2] [mg/L],MIC (Klebsiella pneumoniae [3]) [mg/L],MIC (Acinetobacter baumannii) [mg/L],MIC [4] [mg/L],MIC (Staphylococcus aureus [5]) [mg/L],MIC (Enterococcus faecium) [mg/L],MBC (Streptococcus pneumoniae [12]) [mg/L],MIC (Staphylococcus aureus [13]) [mg/L],MIC (Staphylococcus aureus [14]) [mg/L],MIC (Streptococcus pneumoniae [15]) [mg/L],Ratio (Streptococcus pneumoniae [16]),MIC (Streptococcus pneumoniae [17]) [mg/L],MIC (Haemophilus influenzae [21]) [mg/L],MBC (Streptococcus pneumoniae [22]) [mg/L],Ratio (Streptococcus pneumoniae [23]),MIC (Streptococcus pneumoniae [25]) [mg/L],MBC (Streptococcus pneumoniae [26]) [mg/L],further results
C[C@H]1COc2c(N3CCN(C)CC3)c(F)cc3c(=O)c(C(=O)O)cn1c23.C[C@H]1COc2c(N3CCN(C)CC3)c(F)cc3c(=O)c(C(=O)O)cn1c23.O [LEVOFLOXACIN],< 0.03,16,0.06,0.12,> 128,0.25,8,32,32,,,,,,,,,,,,MIC (Shigella): < 0.03 mg/L; MIC (Enterococcus faecalis): 0.5 mg/L; MIC (Staphylococcus aureus [6]): 0.12 mg/L
CC[C@H]1OC(=O)[C@H](C)[C@@H](OC(=O)Cc2ccccn2)[C@H](C)[C@@H](O[C@@H]2O[C@H](C)C[C@H](N(C)C)[C@H]2O)[C@](C)(OC(=O)CCN2CCN(c3cc4c(cc3F)c(=O)c(C(N)=O)cn4C3CC3)CC2)C[C@@H](C)CN(C)[C@H](C)[C@H]2OC(=O)O[C@@]21C,,,,,,,,,,32,32,32,32,1,4,256,16,2,8,8,Ratio (Staphylococcus aureus [7]): >8; MBC (Staphylococcus aureus [8]): > 256 mg/L; MIC (Streptococcus pyogenes [9]): 16 mg/L; Ratio (Streptococcus pyogenes [10]): 1; MBC (Haemophilus influenzae [11]): > 256 mg/L; MBC (Streptococcus pyogenes [18]): 16 mg/L; Ratio (Staphylococcus aureus [19]): >8; MBC (Staphylococcus aureus [20]): > 256 mg/L; Ratio (Streptococcus pneumoniae [24]): 2
CC[C@H]1OC(=O)[C@H](C)C(=O)[C@H](C)[C@@H](O[C@@H]2O[C@H](C)C[C@H](N(C)C)[C@H]2O)[C@](C)(OC)C[C@@H](C)C(=O)[C@H](C)[C@H]2N(CCCCn3cnc(-c4cccnc4)c3)C(=O)O[C@]12C [TELITHROMYCIN],,,,,,,,,,> 0.125,2,4,0.016,>8,≤ 0.008,4,0.5,2,0.25,≤ 0.008,fold change (FC) (Staphylococcus aureus [27]): 0.0032; fold change (FC) (Haemophilus influenzae [28]): 407; MIC (Streptococcus pyogenes [9]): 0.25 mg/L; fold change (FC) (Staphylococcus aureus [29]): >52
CC[C@H]1OC(=O)[C@H](C)[C@@H](OC(=O)Cc2ccccn2)[C@H](C)[C@@H](O[C@@H]2O[C@H](C)C[C@H](N(C)C)[C@H]2O)[C@](C)(OC(=O)CCNCCCNc2cc3c(=O)c(C(=O)O)cn(C4CC4)c3cc2Cl)C[C@@H](C)CN(C)[C@H](C)[C@@H](O)[C@]1(C)O,64,64,64,4,> 64,> 64,> 64,> 64,> 64,> 8,8,> 256,1,>8,0.125,16,1,1,1,0.125,Ratio (Staphylococcus aureus [7]): >8; MBC (Staphylococcus aureus [8]): > 64 mg/L; MIC (Klebsiella pneumoniae [30]): 64 mg/L; MBC (Haemophilus influenzae [11]): 64 mg/L; MIC (Pseudomonas aeruginosa): > 64 mg/L; MIC (Escherichia coli [31]): 64 mg/L; MIC (Escherichia coli [32]): 32 mg/L; Ratio (Haemophilus influenzae [33]): 4; MIC (Shigella): 16 mg/L; MIC (Enterococcus faecalis): 8 mg/L; Ratio (Streptococcus pneumoniae [24]): 1; MIC (Staphylococcus aureus [6]): 8 mg/L
